Tb hexokinase – T. brucei hexokinase 1 inhibition | recombinant TbHK1, G6PDH-coupled NADH A340 | inhibition, % at 10 µM | hit rate 0.11% among 220,000 | AID 1430;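 active = inhibition of 50% or more in the single-dose primary screen; inactive = inhibition below 50%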
EP2 mod – EP2 receptor (human) modulation | P43116 | EP2-expressing cells, cAMP HTRF FRET, PGE2 co-stimulation | induction, % at 25 µM | hit rate 0.83% among 260,000 | AID 940;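 active = compounds whose cAMP rise, as percent of the full-agonist control response, exceeds 60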;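 note: rat C6 glioma line stably carrying human EP2 under a CMV promoter; the protocol text gives 20 µM as final concentration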
Target sequence (P43116 whole entry, looked up): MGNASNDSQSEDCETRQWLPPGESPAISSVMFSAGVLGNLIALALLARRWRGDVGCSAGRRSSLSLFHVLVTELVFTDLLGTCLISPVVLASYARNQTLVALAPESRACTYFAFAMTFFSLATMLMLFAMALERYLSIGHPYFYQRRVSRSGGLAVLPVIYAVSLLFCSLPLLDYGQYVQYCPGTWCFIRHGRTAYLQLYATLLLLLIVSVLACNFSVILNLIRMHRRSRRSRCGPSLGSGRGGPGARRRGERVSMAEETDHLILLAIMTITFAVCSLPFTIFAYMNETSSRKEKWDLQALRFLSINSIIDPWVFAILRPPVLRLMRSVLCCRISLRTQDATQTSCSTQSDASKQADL
PGE2 EP2 inh – inhibitors of human EP2 prostaglandin E2 receptor; hit rate 0.52% among 260,000; inhibition, % at 25 µM; AID 1422; P43116; C6 glioma cells expressing human EP2, cAMP TR-FRET; cells stimulated with saturating PGE2;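 active = percent inhibition above 40 after rounding to a whole number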;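 note: rat C6 glioma host cells with rolipram phosphodiesterase inhibitor present; the protocol text gives 20 µM as final concentration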
MT stabilize HCS – microtubule stabilization, imaging screen. HeLa tubulin immunostaining HCS, 24 h; share of cells brighter than vehicle mean+2SD. % tubulin-high responders, % at 10 µM. hit rate 0.83% among 200,000;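 active = plate Z-score above 3 for both tubulin-high and condensed-nucleus cell shares, with cell loss under 80%, at 10 µM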;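 note: anti alpha tubulin signal scored within the nucleus-defined area of each cell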
Efa HMGR inh – inhibitors of class II HMG-CoA reductase from Enterococcus faecalis; hit rate 0.41% among 190,000; inhibition, % at 10 µM; AID 1066; purified E. faecalis HMGR, NADPH absorbance 340 nm kinetic;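 active = inhibition above a set limit, the median over all tested compounds plus 3 SD, cut at about 9.5% in these data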;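 note: enzyme runs in reverse so mevalonate oxidation gives rising NADPH absorbance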
b-catenin transl – alters nuclear translocation of beta-catenin in HeLa cells. immunofluorescence imaging. nuclear translocation activity, % at 5 µM. hit rate 0.3% among 190,000;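 active = nuclear translocation activity above 50% at 5 µM, with a well cell count of 50 or more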;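 note: per-cell ratio of nuclear to cytoplasmic median beta-catenin stain intensity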
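assay system = human HeLa cells, endogenous beta-catenin | times = compound treatment 24 h, 37°C, 5% CO2 | detection = Anti-beta-catenin immunofluorescence on PFA-fixed, Triton-permeabilized cells, DAPI nuclei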
A number is an active result; – = inactive; · = not tested or not shown; ! = not active in a repeat. This is a sample that favours compounds with a hit; in the whole collection about 2.4% have one here.

SMILES	Tb hexokinase	EP2 mod	PGE2 EP2 inh	MT stabilize HCS	Efa HMGR inh	b-catenin transl
CCOC(=O)Cc1csc(NC(=O)CSc2nc3c(C)c(C)ccc3cc2C#N)n1	·	–	–	·	·	·
N#Cc1c(-c2ccc3c(c2)OCO3)cc(-c2ccc(F)cc2)nc1N	·	61	–	·	·	·
O=C(CN1C(=O)c2ccccc2C1=O)NC1(C(=O)O)CCCC1	·	–	–	·	·	·
COC(=O)C1=CNC=C(C(=O)OC)C1c1cccc(F)c1	·	–	–	·	·	·
CCOP(=O)(OCC)c1nc(-c2cccc([N+](=O)[O-])c2)oc1N1CCCCC1	–	–	–	–	–	–
CCOC(=O)c1c(C)nc2sc3c(c2c1-c1ccc(OC)cc1)NC(c1ccccc1)NC3=O (stereo not given)	–	–	–	–	–	·
O=C(c1cccs1)c1no[n+]([O-])c1C(=O)c1cccs1	–	–	130	–	–	·
COc1ccc(OC)c(NS(=O)(=O)c2ccc(Br)s2)c1	–	–	–	9.6	–	–
COc1ccc(Oc2nc3ccccc3nc2C(F)(F)F)cc1	–	–	–	–	–	–
CN1CCN(CCCNC(=O)c2nnc(Cc3c(F)cccc3Cl)o2)CC1	–	–	–	–	10	–
Cc1ccc(NC(=O)N(CCCN(C)C)Cc2cc3cc4c(cc3[nH]c2=O)OCO4)cc1	·	–	–	·	·	·
CCOc1ccc2[nH]c(=O)c(CN(C(=S)NCC3CCCO3)C3CCCCC3)cc2c1 (stereo not given)	·	–	–	·	·	·
CCN(CC)c1nc(C)c2c(c1C#N)CC(C)(C)OC2	–	–	–	–	–	–
CC(C)CCNC(=O)c1cc(-c2ccncc2)nc2ccc(S(=O)(=O)N3CCOCC3)cc12	–	–	–	17.1	–	–
Cc1ccc2c(c1)N(CC(=O)N1c3ccccc3Sc3ccccc31)C(=O)CO2	·	63.2	–	·	·	·
COc1ccc(OC)c(S(=O)(=O)N2CCC(C(=O)Nc3ccc(C(N)=O)cc3)CC2)c1	·	–	–	·	·	·
CN1Cc2cc(C(=O)c3cc(Cl)cc(CSc4ncccn4)c3O)cnc2NC1=O	–	–	–	20	–	67
O=C(Nc1nc(-c2cccs2)cs1)c1ccc(Cl)cc1	–	–	–	–	–	–
CCC(CN1CCN(C)CC1)NC(=O)Cc1sc(C)nc1-c1ccc(C)cc1 (stereo not given)	·	–	–	·	·	·
Cc1csc(NC(=O)c2sc3nc(-c4cccs4)ccc3c2N)n1	–	–	63.7	–	–	–
O=[N+]([O-])c1c(Nc2ccccn2)cc(Cl)c2nonc12	–	–	56	·	·	–
COc1ccccc1CNC(=O)Cn1nc(C)n2c(cc3sc(C)cc32)c1=O	·	–	·	·	·	·
Cc1ccc(C)c(N=Cc2ccc(-c3ccc([N+](=O)[O-])cc3)o2)c1	–	–	–	–	16	–
O=C1CN(C(=O)CSc2nnc3ccccn23)c2ccccc2N1	–	–	–	–	12	–
CC(C)[C@H](Cn1nnc2ccccc21)NC(=O)c1cccnc1	·	–	–	·	·	·
SMILES	Tb hexokinase	EP2 mod	PGE2 EP2 inh	MT stabilize HCS	Efa HMGR inh	b-catenin transl
CCC(=O)N(Cc1ccc(C)cc1)Cc1cc2cc3c(cc2[nH]c1=O)OCCO3	·	–	–	·	·	·
COc1cccc(CN2C[C@@H]3CCCN3C[C@@H]2Cc2ccccc2)c1O	·	–	–	·	·	·
COc1cc(/C=N/OCC(=O)Nc2ccc(OC(F)F)cc2)ccc1OCc1ccccc1	–	–	–	17	–	–
Cc1nn(C)c(C)c1CN(C)C(=O)CSc1nc(-c2cccs2)cc(C(F)(F)F)n1	·	–	–	·	·	·
O=c1c2cn[nH]c2nc(SCc2cc(=O)n3cc(Br)ccc3n2)n1-c1ccc(Br)cc1	–	–	–	–	–	–
COc1ccc2nc(NCc3ccccc3)[nH]c2c1	–	–	–	42.6	–	–
CCNC(=S)N(CCCN1CCOCC1)Cc1cc2ccc(OC)cc2[nH]c1=O	·	–	–	·	·	·
Cc1cccc(N2CCN(C(=O)Cn3sc4nc(C)cc(C)c4c3=O)CC2C)c1 (stereo not given)	–	–	121	–	–	·
CC(=O)Nc1ccc(-n2nnnc2SCC(=O)NCc2ccccc2)cc1	·	–	–	·	·	·
CCC(C)(C)n1nnnc1C(c1ccc(C(F)(F)F)cc1)N1CCC(C)CC1 (stereo not given)	·	76.6	–	·	·	·
CC(C)C(=O)NCCc1nc(-c2ccccc2Cl)no1	·	·	–	·	·	·
C(=N\n1c2ccccc2c2ccccc21)/c1ccccc1	–	–	–	–	–	–
c1ccc(CNc2nc(NCc3ccccc3)c3ccccc3n2)cc1	–	–	95.5	·	·	–
COc1ccc(C2=NOC(C(=O)NCc3ccccc3)C2)cc1 (stereo not given)	–	–	·	–	–	153.7
Cc1cc(C)c(S(C)(=O)=O)c(Oc2ccc(F)cc2)n1	–	–	·	–	10.2	–
CC(C)(C)n1nc(-c2ccc(Cl)cc2)c2c(N)ncnc21	–	–	–	–	–	·
O=C(N/N=C/c1c[nH]c2ccc(Br)cc12)c1ccc2c(c1)OCO2	–	–	–	43.9	–	73.0
Cc1cc(C)c2c(=O)n(CC(=O)Nc3cccc(F)c3)sc2n1	–	–	84	·	·	–
CCOC(=O)Cc1csc(NC(=O)COc2ccccc2)n1	–	–	–	–	–	·
Cc1cccn2c(=O)c3cc(C(=O)NC4CCCC4)c(=N)n(Cc4ccncc4)c3nc12	·	–	–	·	·	·
Cc1cc(C)n(C(=O)COc2ccc(Cl)cc2Cl)n1	–	–	–	–	–	–
Cc1cc(Cl)nc2ccc(Cc3ccc4nc(Cl)cc(C)c4c3)cc12	–	–	42!	·	·	–
O=C1c2[nH]nc(-c3ccccc3O)c2C(c2cccc(Cl)c2)N1Cc1ccco1 (stereo not given)	–	–	–	17.0	–	–
COc1ccc(-c2noc(COc3ccc4c(c3)OCO4)n2)cc1	–	–	99	–	–	·
C[C@H](NC(=O)c1nc[nH]c1C(=O)N[C@@H](Cc1ccccc1)C(=O)OC(C)(C)C)c1ccccc1	–	64	–	–	–	–
SMILES	Tb hexokinase	EP2 mod	PGE2 EP2 inh	MT stabilize HCS	Efa HMGR inh	b-catenin transl
COc1ccccc1NC(=O)NC1CC2CCCC(C1)N2C1CC1 (stereo not given)	·	–	–	·	·	·
O=C(Nc1ccc(S(=O)(=O)N2CCOCC2)cc1)c1ccco1	–	–	–	–	–	·
COc1cc(C(=O)Nc2cccc3ncccc23)cc(OC)c1OC	–	–	–	–	–	·
N#Cc1ccc(/C=N/NC(=O)c2cc(-c3cccs3)nc3ccccc23)cc1	–	–	–	16.7	–	116.5
COC(=O)c1ccc(NC(=O)c2ccc(N(C)S(C)(=O)=O)cc2)cc1	–	–	113	–	–	–
O=C(NC(=S)Nc1cccc(Cl)c1N1CCCCC1)c1cccs1	–	–	–	25.8	–	–
C=CCNC(=O)c1c(NC(=O)c2ccccc2C)sc2c1CCCC2	·	–	–	·	·	·
CC1(C)CC(=O)C2=C(C1)OC(N)=C(C#N)C2c1cn(Cc2cccc(F)c2)c2ccccc12 (stereo not given)	·	–	–	·	·	·
O=S(=O)(c1ccc(S(=O)(=O)N2CCN(c3ccccc3F)CC2)cc1)N1CCOCC1	·	–	–	·	·	·
COc1cccc(C(=O)N2N=C(c3ccccc3)CC2(O)C(F)(F)F)c1 (stereo not given)	–	–	–	–	–	·

Compound activity (PubChem)
